Entries after “also recorded” stand apart in the source; their conditions may differ. Where no end group is shown, it is not given here. Where only a bound is given, the exact number is not on record here.

The conditions of data set [1]: cited from earlier work.
Data set [2] is described as follows: DPPH radical scavenging assay. Conditions: 15 μg/mL; absorbance 517 nm, 30 minutes in dark, room temperature; triplicate. The gist of the method:
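Test compound at 0.007–1 mg/mL, or GSH positive control over the same range, was mixed with an equal volume of 99.5% ethanol containing 0.02% DPPH. The mixture was held 30 minutes in the dark at room temperature and A517 read, with distilled water replacing sample as control. Scavenging % = (Acontrol − Asample)/Acontrol × 100; triplicate.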

Data set [3] in a line: ABTS radical scavenging activity assay. Conditions: 6 minutes incubation, absorbance 734 nm; triplicate.
For data set [4] the following is noted: ref 32 (Sampath Kumar et al); cited from earlier work.
The conditions of data set [5]: ref 28 (Tanzadehpanah et al); cited from earlier work.
Another data set concerns HFLF-PI 5 cells. As to the kind of experiment: Cytotoxicity assay. The data set is classed as cell-based, human. The following applies: 0–1 mg/mL, MTT 570 nm. The gist of the method:
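HFLF-PI 5 human lung cells were grown in RPMI with penicillin/streptomycin and 10% FBS at 37°C, 5% CO2. Cells were seeded at 1 × 10^5 cells/mL and, at 75% confluence, exposed to test compound at 0–1 mg/mL for 24, 48 or 72 hours, with PBS as control. After PBS washes, MTT (5 mg/mL stock) was added overnight at 37°C and formazan dissolved in DMSO. A570 was read and cytotoxicity % calculated relative to control.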

For the substance HGPLGPL, in data set [1], the “Activity against ROS and linoleic acid peroxidation” value was “strong activity”. With glutathione [GSH], in data set [2], the DPPH-radical scavenging amounted to 67%. In data set [3], the “IC50 ABTS radical scavenging” value is less than 15 µg/mL.

Turning to ACFL, the “Inhibition of the oxidation process relative to α-tocopherol” value in data set [4] was “greater levels of inhibition of the oxidation process”. Turning to LTEQESGVPVMK, the “IC50 DPPH radical scavenging” value in data set [5] was 28.6 ± 1.08 µg/mL. In the case of WESLSRLLG [WG-9], the “Effect on cell viability” value is recorded as “no significantly effect on cell viability; also recorded: no significant cytotoxic effect” with HFLF-PI 5 cells (24 hours, triplicate); “significantly reduced” with HFLF-PI 5 cells (48 hours, p < 0.05); “significantly reduced” in the data set on HFLF-PI 5 cells (72 hours, p < 0.05).
